Screening results from PubChem.
Compounds with a hit are over-represented: about 2.9% of the library has one in this group of screens.
TRPC4 block: inhibitors of mouse TRPC4 channel, primary screen, Fluo4 calcium, HEK293 TRPC4beta/mu-opioid cells. Short transient receptor potential channel 4 (Mus musculus), Q9QUQ5. DAMGO-evoked Fluo4 calcium flux; stronger effect = lower value. B-score at 10 µM. actives 0.39% (n = 300,000);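 active means B-score over 3 SD under the library average, no early fluorescence shift, positive overall ratio signal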
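Test system – stable TRPC4beta/mu-opioid receptor HEK293 cells · Probe or stimulus – DAMGO, a submaximal dose followed by a maximal one · Dosing – one concentration per compound · Signal – Fluo4 calcium fluorescence by kinetic imaging, 5 s 1 Hz baseline · Evaluation – per-well B score of integrated baseline-normalized Fluo4 ratio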
TRPC4 agonist: activators of mouse TRPC4 channel, primary screen, Fluo4 calcium, HEK293 TRPC4beta/mu-opioid cells. AID 2237, 2010. Fluo4 calcium fluorescence; stronger effect = higher value. Short transient receptor potential channel 4 (Mus musculus), Q9QUQ5. actives 0.49% (n = 310,000). B-score at 10 µM;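 active means B-score above 5 SD of library B-scores, and initial fluorescence ratio not above library mean plus 5 SD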;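 further: positive B-score marks a calcium rise read as TRPC4 activation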
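Incubation: 45 min room-temperature Fluo4 loading, 110 s read / System: HEK293 cells stably co-expressing mouse TRPC4beta and mu-opioid receptor / Signal: Fluo4 fluorescence, kinetic / Control set: buffer (low) and maximal DAMGO (high) / Measure: integrated baseline-normalised fluorescence ratio, converted to per-well B score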
Kir21 inh: inhibitors of mouse Kir2.1 inward-rectifier potassium channel; HEK293-Kir2.1, FluxOR thallium flux fluorescence; stronger effect = lower value; B-score at 10 µM; actives 0.85% (n = 310,000); AID 1672, 2009;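 active means fluorescence ratio B-score at or below minus 3 SD of library scores, with starting-brightness B-score within 2 SD, cut at about -4.2 in these data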;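 further: channel flux triggered by added potassium and thallium sulfate stimulus; B-score of peak minus minimum fluorescence over baseline after thallium stimulus; more negative B-score means stronger Kir2.1 block with less thallium influx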
TRPC6 inh: mouse TRPC6 channel inhibitors, primary screen, cell-based, HEK293, membrane potential dye | ACh-evoked depolarization; stronger effect = lower value | B-score at 10 µM | actives 1.1% (n = 310,000);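 active means B-score under library mean minus 3 SD, initial fluorescence not abnormally high, positive integrated signal ratio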;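 further: B-score derived from integrated fluorescence ratio over the kinetic read; more negative B-score means stronger inhibition of depolarization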
Target sequence (Q61143 whole entry, looked up): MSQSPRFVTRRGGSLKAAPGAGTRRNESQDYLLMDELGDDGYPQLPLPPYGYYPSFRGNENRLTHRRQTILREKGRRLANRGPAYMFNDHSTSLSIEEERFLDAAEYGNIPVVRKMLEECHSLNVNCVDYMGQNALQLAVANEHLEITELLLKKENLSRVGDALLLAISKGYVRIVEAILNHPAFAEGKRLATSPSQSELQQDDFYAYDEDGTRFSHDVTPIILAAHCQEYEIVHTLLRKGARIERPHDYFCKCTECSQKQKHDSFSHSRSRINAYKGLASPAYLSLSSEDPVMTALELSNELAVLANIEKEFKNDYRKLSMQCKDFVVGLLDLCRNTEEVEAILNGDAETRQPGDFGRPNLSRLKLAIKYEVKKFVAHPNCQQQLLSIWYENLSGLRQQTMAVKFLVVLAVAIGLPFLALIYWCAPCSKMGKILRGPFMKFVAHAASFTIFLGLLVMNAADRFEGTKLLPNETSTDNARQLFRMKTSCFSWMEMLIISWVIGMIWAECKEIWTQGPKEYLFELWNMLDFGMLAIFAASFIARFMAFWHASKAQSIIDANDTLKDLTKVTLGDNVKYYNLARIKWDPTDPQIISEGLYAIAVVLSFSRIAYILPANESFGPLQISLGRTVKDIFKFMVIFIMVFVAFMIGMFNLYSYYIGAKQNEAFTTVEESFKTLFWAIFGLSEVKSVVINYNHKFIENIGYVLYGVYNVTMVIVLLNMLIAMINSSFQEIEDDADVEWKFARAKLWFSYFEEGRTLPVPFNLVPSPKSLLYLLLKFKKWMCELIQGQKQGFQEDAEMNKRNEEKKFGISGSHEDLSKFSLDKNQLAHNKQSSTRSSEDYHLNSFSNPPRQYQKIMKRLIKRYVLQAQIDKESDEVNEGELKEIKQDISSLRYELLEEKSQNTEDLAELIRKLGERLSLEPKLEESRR
TRPC6 activator: mouse TRPC6 channel activators, primary screen, cell-based, HEK293, membrane potential dye | actives 0.13% (n = 310,000) | Short transient receptor potential channel 6 (Mus musculus), Q61143 | HEK293-TRPC6 membrane potential dye fluorescence; stronger effect = higher value | B-score at 10 µM | AID 2550, 2010;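 active means B-score of the integrated fluorescence ratio above library mean plus 3 SD, and starting fluorescence ratio within library mean plus 5 SD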;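 further: higher score means more depolarization so channel activation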
TRPC4 potent: positive allosteric modulators of TRPC4, primary screen, cell-based, mouse TRPC4beta, HEK293 mu-opioid, Fluo-4 calcium; AID 2227, 2009; DAMGO EC20, Fluo-4 Ca2+ flux; stronger effect = higher value; Short transient receptor potential channel 4 (Mus musculus), Q9QUQ5; actives 0.42% (n = 310,000); B-score at 10 µM;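 active means B-score of calcium response area above 5 SD of library B-scores, with initial fluorescence ratio within 5 SD of library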
HEK293 MPD ctr: parental HEK293 membrane potential modulation, confirmation, counter-screen for TRPC6 modulator project, cell-based; AID 488924, 2010; shares compounds with TRPC6 inh; membrane potential dye fluorescence; membrane potential signal change, % at 10 µM; actives 51% (n = 2,400);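 active means membrane potential signal moves up or down beyond 5 SD from buffer-only wells, on both duplicate plates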
HEK293 MPD ctr 2: second counter-screen for TRPC6 modulators: effect in parental HEK293 cells; membrane potential dye fluorescence; after compound, maximal acetylcholine stimulation; shares compounds with TRPC6 inh; inhibition, % at 10 µM; actives 14% (n = 2,400); AID 488926;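 active means membrane potential signal drops by more than 5 SD from the mean control signal, in both duplicate plates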
TRPC4/MOR mod: TRPC4 modulation by TRPC6 hit compounds, confirmation, selectivity assay for TRPC6 modulator project, cell-based, HEK293 TRPC4/mu-opioid, membrane potential dye, mouse | shares compounds with TRPC6 inh | actives 69% (n = 2,400) | membrane potential fluorescence | percent change from control (negative = decrease, positive = increase), % at 10 µM;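 active means membrane potential signal moved up or down beyond 5 SD of buffer control wells, in both duplicate plates, actives on both sides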
TRPC4 ctr inh 2: second check of whether TRPC6 modulators also affect mouse TRPC4; shares compounds with TRPC6 inh; HEK293 TRPC4/mu-opioid, membrane potential dye fluorescence; stimulated with maximal-effect DAMGO; inhibition, % at 10 µM; actives 55% (n = 2,400); AID 488928;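 active means drop in membrane potential signal beyond 5 SD of the control wells in both duplicate plates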;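 further: TRPC4 counter screen for TRPC6 hits run under conditions tuned for TRPC6 not TRPC4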
TRPC6 inh conf: mouse TRPC6 channel inhibitors, confirmation, HEK293 cells, membrane potential dye, duplicate. shares compounds with TRPC6 inh. ACh-evoked depolarization. inhibition, % at 10 µM. actives 43% (n = 3,300);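 active means fluorescence ratio falls more than 5 SD below the full-stimulation control mean, in both duplicate runs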;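 further: integrated fluorescence ratio of peak minus minimum over baseline after agonist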
TRPC6 act confirm: mouse TRPC6 channel activators, confirmation, HEK293 cells, membrane potential dye, duplicate | shares compounds with TRPC6 inh | HEK293-TRPC6 membrane potential dye fluorescence, FDSS | activation, % at 10 µM | actives 11% (n = 2,800) | AID 488961, 2010;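 active means ratio signal rise beyond 5 SD above unstimulated control wells' mean, seen in both duplicate runs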
Hits are given with their value; n = inactive; x = no result shown.

SMILES	TRPC4 block	TRPC4 agonist	Kir21 inh	TRPC6 inh	TRPC6 activator	TRPC4 potent	HEK293 MPD ctr	HEK293 MPD ctr 2	TRPC4/MOR mod	TRPC4 ctr inh 2	TRPC6 inh conf	TRPC6 act confirm
COc1ccc(Nc2c3c(nc4ccccc24)CCC3)cc1	-7	n	-12	-5.2	n	n	157%	n	24%	36%	n	x
O=C(COc1cccc2cccnc12)N1CCc2ccccc2C1	n	n	n	-6.2	n	n	-126%	n	-22%	n	n	n
O=S(=O)(c1ccccc1)c1cnc(-c2cccnc2)nc1-c1ccccc1	n	n	n	n	n	n	x	x	x	x	x	x
COc1ccc(C2N(c3cccc(Cl)c3)C(=O)C3CCCN32)cc1 (stereo unspecified)	n	n	n	n	n	n	x	x	x	x	x	x
COP(=O)(OC)c1nc(-c2ccc([N+](=O)[O-])cc2)oc1N1CCCCC1	n	n	n	-7.1	19	n	618%	198%	120%	51%	84%	230%
O=C(NCC(=O)N1CCOCC1)c1ccc(Cl)cc1	n	n	n	-9.1	n	n	n	n	n	n	n	n
CCOC(=O)C1CCN(C2=C(NS(=O)(=O)c3ccc(Cl)cc3)C(=O)c3ccccc3C2=O)CC1	n	n	n	-6.1	n	n	-77.5%	n	-19.5%	69.0%	58.0%	n
Cn1c2c(c(=O)n(C)c1=O)NC1(N2)C(=O)Nc2ccccc21 (stereo unspecified)	n	n	n	n	n	n	x	x	x	x	x	x
CN1C(=O)CS/C1=N\NC(=O)COc1cccc2cccnc12	n	n	n	-5.9	n	n	-230%	n	-42%	n	n	n
O=C(NCC1CCN(S(=O)(=O)c2ccccc2)CC1)Nc1ccccc1	n	n	n	n	n	n	x	x	x	x	x	x
Cc1ccc(-c2nc3ccc(NS(=O)(=O)c4ccccc4)cc3[nH]2)o1	n	n	n	n	n	n	x	x	x	x	x	x
